Here are results for 31 compounds from ChEMBL document CHEMBL1129649, “A novel series of (phenoxyalkyl)imidazoles as potent H3-receptor histamine antagonists” (J Med Chem, 1996).

Structures are written as SMILES.

The test system of one test is Mus musculus. As to the kind of experiment: In vivo evaluation for effect on brain tele-methylhistamine levels in mice. It counts as functional. A digest of the protocol: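 Male Swiss mice (18-22 g, groups of at least six) fasted 24 h, then dosed orally as salt suspended in 1% methylcellulose (doses as free base, starting at 10 mg/kg). Cerebral cortex taken 90 min later, homogenized in ice-cold 0.4 M perchloric acid; tele-methylhistamine measured by radioimmunoassay. ED50 calculated relative to maximal level produced by 10 mg/kg thioperamide.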

The next test concerns the target Histamine H3 receptor (Rattus norvegicus, UniProt Q9QYN8). Kind of test: Rat Histamine H3 receptor antagonism determined by [K+] - evoked depolarization-induced release of [3H]histamine from rat cerebral cortex synaptosomes. It counts as functional, subcellular, Brain.

Chain of Histamine H3 receptor (Q9QYN8 whole entry): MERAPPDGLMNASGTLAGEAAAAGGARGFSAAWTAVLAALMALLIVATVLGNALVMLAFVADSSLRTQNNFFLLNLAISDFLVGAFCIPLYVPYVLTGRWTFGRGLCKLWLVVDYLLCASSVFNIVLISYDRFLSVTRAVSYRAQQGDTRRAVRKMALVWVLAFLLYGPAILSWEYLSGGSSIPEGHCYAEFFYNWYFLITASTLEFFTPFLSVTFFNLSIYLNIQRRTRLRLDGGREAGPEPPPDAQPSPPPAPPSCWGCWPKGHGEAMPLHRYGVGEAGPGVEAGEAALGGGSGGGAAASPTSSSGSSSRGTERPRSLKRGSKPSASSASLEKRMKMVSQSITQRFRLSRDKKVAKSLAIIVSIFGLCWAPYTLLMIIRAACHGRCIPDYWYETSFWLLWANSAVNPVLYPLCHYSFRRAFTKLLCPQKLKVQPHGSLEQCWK

For `O=[N+]([O-])c1ccc(SCCc2c[nH]cn2)nc1`, the 50% effect level with Mus musculus (ED50) was put at a dose of 2.6 mg/kg.

In the test with Mus musculus, `N#Cc1ccc(OCCCc2c[nH]cn2)cc1` registered an ED50 of 0.54 mg/kg.

Compound `N#Cc1ccc(OCCc2c[nH]cn2)cc1` came in with an ED50 in the test on Mus musculus of 1.2 mg/kg.

Regarding `Clc1ccc(OCCc2c[nH]cn2)cc1`, at Histamine H3 receptor, the Ki came out at 21 nM. Also, it took a dose of 0.78 mg/kg to reach the 50% effect level in the test on Mus musculus (ED50).

In the case of `CC(=O)c1ccc(OCCc2c[nH]cn2)cc1`, the ED50 in the test with Mus musculus was determined as 3.2 mg/kg.

For `Brc1ccc(OCCc2c[nH]cn2)cc1`, the Ki at Histamine H3 receptor was determined as 24 nM. The same compound gave an ED50 in the test with Mus musculus of 2.9 mg/kg.

Turning to `c1ccc2cc(OCCc3c[nH]cn3)ccc2c1`, the 50% effect level in the test with Mus musculus (ED50) was put at a dose of 1.5 mg/kg.

`COc1ccc(OCCc2cnc[nH]2)cc1` yielded a Ki at Histamine H3 receptor of 38 nM. In the test with Mus musculus, this compound gave an ED50 of 2.9 mg/kg.

With `O=[N+]([O-])c1ccc(CSCc2c[nH]cn2)cc1`, the ED50 in the test on Mus musculus is over 10 mg/kg.

`O=[N+]([O-])c1ccc(SCCc2c[nH]cn2)cc1` showed a Ki at Histamine H3 receptor of 9 nM. The same compound gave an ED50 in the test with Mus musculus of 2.7 mg/kg.

`O=C(c1ccccc1)c1ccc(OCCc2c[nH]cn2)cc1` showed a Ki on Histamine H3 receptor of 54 nM. Also, the ED50 with Mus musculus was determined as 2.6 mg/kg.

`CCCc1ccc(OCCc2c[nH]cn2)cc1` returned an ED50 in the test on Mus musculus of 1.6 mg/kg.

As for `Cc1ccc(OCCc2c[nH]cn2)cc1`, in the test on Mus musculus, the ED50 stood at 2.3 mg/kg.

Consider `N#Cc1ccccc1OCCc1c[nH]cn1`, for which the ED50 in the test with Mus musculus was over 10 mg/kg.

For the compound `COC(=O)c1ccc(OCCc2c[nH]cn2)cc1`, the Ki on Histamine H3 receptor was 5.1 nM. The compound further came in with an ED50 in the test with Mus musculus of over 3 mg/kg.

At Histamine H3 receptor, `N#Cc1cccc(OCCc2c[nH]cn2)c1` registered a Ki of 39 nM. The compound further registered an ED50 with Mus musculus of 2.9 mg/kg.

As to `O=[N+]([O-])c1cccc(OCCc2c[nH]cn2)c1`, affinity at Histamine H3 receptor was put at a Ki of 12 nM. In addition, the ED50 in the test on Mus musculus worked out at 0.9 mg/kg.

Regarding `FC(F)(F)c1ccc(OCCc2cnc[nH]2)cc1`, the affinity on Histamine H3 receptor corresponds to a Ki of 68 nM. Moreover, in the test on Mus musculus, the median effective dose (ED50) is over 10 mg/kg.

Regarding `FC(F)(F)c1ccc(OCCCc2c[nH]cn2)cc1`, in the test with Mus musculus, the ED50 was 0.6 mg/kg.

The compound `Clc1cc(Cl)cc(OCCc2c[nH]cn2)c1` yielded a Ki at Histamine H3 receptor of over 500 nM. Besides, in the test on Mus musculus, the ED50 is over 10 mg/kg.

The compound `c1ccc2c(OCCc3c[nH]cn3)cccc2c1` returned a Ki on Histamine H3 receptor of 137 nM. Besides, it took a dose of 3.4 mg/kg to reach the 50% effect level in the test with Mus musculus (ED50).

At Histamine H3 receptor, `Fc1c(F)c(F)c(OCCc2c[nH]cn2)c(F)c1F` registered a Ki of over 500 nM. It took a dose of 10 mg/kg to reach the 50% effect level with Mus musculus (ED50).

At Histamine H3 receptor, `Fc1ccc(OCCCc2cnc[nH]2)cc1` returned a Ki of 11 nM. The 50% effect level with Mus musculus (ED50) was put at a dose of 4.9 mg/kg.

At Histamine H3 receptor, `O=C(c1ccc(OCCc2cnc[nH]2)cc1)N1CCCCC1` registered a Ki of 338 nM. This compound also returned an ED50 in the test with Mus musculus of over 10 mg/kg.

At Histamine H3 receptor, `CCC(=O)c1ccc(OCCc2cnc[nH]2)cc1` returned a Ki of 3.7 nM. The compound further gave an ED50 in the test with Mus musculus of 0.95 mg/kg.

Consider `CCc1ccc(OCCc2cnc[nH]2)cc1`, for which the Ki at Histamine H3 receptor amounted to 80 nM. This compound also had an ED50 with Mus musculus of over 10 mg/kg.

Consider `O=[N+]([O-])c1ccc(OCCc2c[nH]cn2)cc1`, for which the ED50 with Mus musculus is 0.66 mg/kg.

For the compound `O=[N+]([O-])c1ccc(NCCc2c[nH]cn2)nc1`, affinity on Histamine H3 receptor was put at a Ki of 29 nM.

`CCOC(=O)c1ccc(OCCc2c[nH]cn2)cc1` registered a Ki on Histamine H3 receptor of 6 nM. This compound had an ED50 in the test with Mus musculus of over 10 mg/kg.

In turn, `O=[N+]([O-])c1ccc(NCCc2c[nH]cn2)cc1` had an ED50 in the test with Mus musculus of 10.7 mg/kg.

As for `S=C(NC1CCCCC1)N1CCC(c2cnc[nH]2)CC1` [THIOPERAMIDE], the 50% effect level in the test with Mus musculus (ED50) was put at a dose of 1 mg/kg.
